In assay [1] the target is Epidermal growth factor receptor (Mus musculus) (UniProt Q01279). Put plainly: Inhibition of EGF-stimulated EGFR phosphorylation in mouse HER14 cells by immunoblotting. In kind it is cell-based. Put shortly: (§1)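 Cells were preincubated with a range of inhibitor concentrations for 5 min at 37°C, then stimulated for 5 min at 37°C (unstimulated controls kept): PDGF 40 ng/ml for PDGFR, insulin 1 μg/ml for insulin receptor, EGF 100 ng/ml for EGFR. Lysates were immunoprecipitated with receptor-specific antibodies, run on SDS-PAGE and immunoblotted with anti-phosphotyrosine.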

The next assay has as its system NIH3T3. The experiment in a line: Growth inhibition of mouse NIH/3T3 cells assessed as inhibition of acidic FGF-stimulated [3H]thymidine incorporation. It is filed as functional, cell-based. In a few lines: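 NIH 3T3 cells, untreated or pretreated with inhibitor at 50 μM, were stimulated with aFGF and then labeled with [3H]thymidine. Thymidine incorporation was measured after 24 hours.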
In general terms: Dividing cells build labelled thymidine or BrdU into new DNA.

Assay [2] deals with Insulin receptor (Mus musculus) (UniProt P15208). The experiment in a line: Inhibition of insulin-stimulated insulin receptor beta subunit autophosphorylation in mouse NIHIR cells. In kind it is cell-based. In a few lines:
as §1

In assay [3] the target is T1, Platelet-derived growth factor receptor (Mus musculus) (UniProt P05622+P26618). Put plainly: Inhibition of PDGFR in mouse NIH/3T3 cells assessed as PDGF-stimulated Erk2 activation by immunoblotting. It is filed as cell-based. The note with it: NIH3T3. (A western blot detects proteins with antibodies after separation by electrophoresis.)
The target of assay [4] is Fibroblast growth factor receptor 1 (Homo sapiens, UniProt P11362). Put plainly: Inhibition of FGFR1K autophosphorylation activity assessed as [32P] incorporation.
In assay [5] the target is Epidermal growth factor receptor (Mus musculus) (UniProt Q01279). The experiment in a line: Inhibition of EGFR phosphorylation in mouse NIH/3T3 cells at 200 uM. It is filed as cell-based. The settings on record: NIH3T3.
The target in assay [6] is Insulin receptor (Mus musculus) (UniProt P15208). The experiment in a line: Inhibition of insulin receptor tyrosine phosphorylation in mouse NIH3T3 cells. It is filed as cell-based. In a few lines:
as §1

Assay [7] has as its target Epidermal growth factor receptor (Mus musculus) (UniProt Q01279). The experiment in a line: Inhibition of EGFR in mouse HER14 cells assessed as inhibition of EGF-stimulated Shc phosphorylation by immunoblotting. In kind it is cell-based. Put shortly:
(§2)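 Cells were preincubated with a range of inhibitor concentrations for 5 min at 37°C, then stimulated for 5 min at 37°C: PDGF 40 ng/ml, insulin 1 μg/ml or EGF 100 ng/ml. Whole-lysate portions went directly to SDS-PAGE and anti-phosphotyrosine immunoblotting, and substrate phosphoproteins were located by position.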

Assay [8] addresses Fibroblast growth factor receptor 1 (Mus musculus, UniProt P16092). The experiment in a line: Inhibition of acidic FGF-stimulated FGFR1 tyrosine autophosphorylation in mouse NIH/3T3 cells by immunoblotting. In kind it is cell-based, NIH3T3.
Assay [9] deals with Insulin receptor (Mus musculus) (UniProt P15208). Put plainly: Inhibition of insulin receptor in mouse NIHIR cells assessed as inhibition of insulin-stimulated IRS1 phosphorylation. It is filed as cell-based. In a few lines:
as §2

The target of assay [10] is T1, Platelet-derived growth factor receptor (Mus musculus). The experiment in a line: Inhibition of PDGFR in mouse NIH/3T3 cells assessed as inhibition of PDGF-stimulated phospholipase C gamma phosphorylation by immunoblotting. In kind it is cell-based. The settings on record: NIH3T3. In a few lines: as §2
In assay [11] the target is Epidermal growth factor receptor (Mus musculus) (UniProt Q01279). The experiment in a line: Inhibition of EGFR in mouse HER14 cells assessed as inhibition of EGF-stimulated ERK2 activation by immunoblotting. It is filed as cell-based.
For assay [12], the target named is T1, Platelet-derived growth factor receptor (Mus musculus). The experiment in a line: Inhibition of PDGFR in mouse NIH/3T3 cells assessed as inhibition of PDGF-stimulated tyrosine autophosphorylation by immunoblotting. The settings on record: NIH3T3. In kind it is cell-based. Put shortly:
as §1

Assay [13] shares this target. The experiment in a line: Inhibition of PDGFR tyrosine phosphorylation in mouse NIH3T3 cells. In kind it is cell-based. In a few lines: as §1

Molecules are shown by their SMILES. Activity calls are given as the source filed them. The rule behind the calls is not given here.

Data on two compounds can be found in ChEMBL document CHEMBL1153828, “Structures of the tyrosine kinase domain of fibroblast growth factor receptor in complex with inhibitors” (Science, 1997).

Sequence of Epidermal growth factor receptor (Mus musculus) (Q01279 whole entry): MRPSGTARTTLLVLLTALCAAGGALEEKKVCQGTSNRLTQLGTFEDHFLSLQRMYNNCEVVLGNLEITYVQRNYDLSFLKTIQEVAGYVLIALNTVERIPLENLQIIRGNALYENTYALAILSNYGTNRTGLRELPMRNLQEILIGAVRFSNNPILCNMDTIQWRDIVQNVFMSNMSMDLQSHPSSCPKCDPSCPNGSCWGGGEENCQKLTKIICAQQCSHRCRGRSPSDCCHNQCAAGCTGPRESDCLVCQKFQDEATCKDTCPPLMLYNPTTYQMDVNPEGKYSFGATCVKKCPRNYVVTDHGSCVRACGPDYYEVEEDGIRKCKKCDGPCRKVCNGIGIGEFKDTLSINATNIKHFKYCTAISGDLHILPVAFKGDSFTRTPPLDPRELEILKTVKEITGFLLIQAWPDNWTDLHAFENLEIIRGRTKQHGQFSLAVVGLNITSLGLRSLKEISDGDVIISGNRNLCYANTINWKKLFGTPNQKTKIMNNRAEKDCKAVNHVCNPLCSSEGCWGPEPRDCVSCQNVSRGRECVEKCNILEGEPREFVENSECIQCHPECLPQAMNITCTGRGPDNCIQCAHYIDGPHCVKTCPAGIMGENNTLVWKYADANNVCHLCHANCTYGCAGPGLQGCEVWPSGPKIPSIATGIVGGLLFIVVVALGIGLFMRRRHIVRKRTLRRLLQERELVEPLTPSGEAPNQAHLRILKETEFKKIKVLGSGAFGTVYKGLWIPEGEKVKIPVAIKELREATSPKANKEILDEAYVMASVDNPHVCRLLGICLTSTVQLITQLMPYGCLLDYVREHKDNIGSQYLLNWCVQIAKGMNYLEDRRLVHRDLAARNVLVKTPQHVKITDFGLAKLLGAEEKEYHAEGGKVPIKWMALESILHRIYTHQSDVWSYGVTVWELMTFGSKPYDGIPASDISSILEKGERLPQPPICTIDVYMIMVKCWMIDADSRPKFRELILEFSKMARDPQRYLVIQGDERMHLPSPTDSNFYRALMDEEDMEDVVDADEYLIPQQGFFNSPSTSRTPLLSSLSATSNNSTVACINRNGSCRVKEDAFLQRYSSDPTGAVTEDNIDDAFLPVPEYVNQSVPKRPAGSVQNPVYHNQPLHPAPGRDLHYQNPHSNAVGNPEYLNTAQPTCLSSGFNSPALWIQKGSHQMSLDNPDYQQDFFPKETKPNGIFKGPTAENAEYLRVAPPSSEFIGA
Sequence of Insulin receptor (Mus musculus) (P15208 28-748 limits assumed): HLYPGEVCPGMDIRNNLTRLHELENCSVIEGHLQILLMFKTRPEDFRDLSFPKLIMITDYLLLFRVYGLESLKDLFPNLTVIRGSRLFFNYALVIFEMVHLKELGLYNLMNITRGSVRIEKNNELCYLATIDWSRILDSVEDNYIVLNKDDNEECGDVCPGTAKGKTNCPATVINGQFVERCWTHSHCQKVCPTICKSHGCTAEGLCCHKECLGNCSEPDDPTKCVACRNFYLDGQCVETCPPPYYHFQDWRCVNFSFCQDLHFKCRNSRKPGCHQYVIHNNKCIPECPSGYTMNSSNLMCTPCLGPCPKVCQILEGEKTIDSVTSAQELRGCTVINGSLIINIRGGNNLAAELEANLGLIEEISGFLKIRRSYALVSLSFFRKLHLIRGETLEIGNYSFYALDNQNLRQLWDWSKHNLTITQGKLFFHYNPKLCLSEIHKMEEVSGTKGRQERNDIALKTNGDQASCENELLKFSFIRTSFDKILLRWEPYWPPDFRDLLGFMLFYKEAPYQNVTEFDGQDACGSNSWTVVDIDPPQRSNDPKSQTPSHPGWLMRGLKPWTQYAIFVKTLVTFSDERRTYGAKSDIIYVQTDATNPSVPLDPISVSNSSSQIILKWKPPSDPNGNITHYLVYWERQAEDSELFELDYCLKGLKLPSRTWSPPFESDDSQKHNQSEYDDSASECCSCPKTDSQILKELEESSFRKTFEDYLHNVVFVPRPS
Sequence of Insulin receptor (Mus musculus) (P15208 753-1372 limits assumed): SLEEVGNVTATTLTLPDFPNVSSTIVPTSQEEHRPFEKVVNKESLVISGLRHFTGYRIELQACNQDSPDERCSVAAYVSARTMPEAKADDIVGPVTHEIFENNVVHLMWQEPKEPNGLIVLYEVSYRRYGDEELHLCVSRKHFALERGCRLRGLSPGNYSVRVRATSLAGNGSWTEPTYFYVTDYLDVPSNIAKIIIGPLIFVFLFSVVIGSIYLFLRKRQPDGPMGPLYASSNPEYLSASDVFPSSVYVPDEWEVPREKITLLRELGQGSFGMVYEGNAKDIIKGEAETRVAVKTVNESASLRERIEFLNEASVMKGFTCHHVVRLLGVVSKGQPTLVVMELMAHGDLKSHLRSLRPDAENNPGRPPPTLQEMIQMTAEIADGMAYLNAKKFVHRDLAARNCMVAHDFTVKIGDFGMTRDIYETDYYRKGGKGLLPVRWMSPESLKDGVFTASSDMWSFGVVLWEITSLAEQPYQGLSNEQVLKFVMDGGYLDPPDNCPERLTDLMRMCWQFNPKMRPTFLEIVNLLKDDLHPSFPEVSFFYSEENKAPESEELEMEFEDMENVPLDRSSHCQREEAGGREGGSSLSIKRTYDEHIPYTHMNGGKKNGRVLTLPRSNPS
Sequence of Fibroblast growth factor receptor 1 (Mus musculus, UniProt P16092) (P16092 whole entry): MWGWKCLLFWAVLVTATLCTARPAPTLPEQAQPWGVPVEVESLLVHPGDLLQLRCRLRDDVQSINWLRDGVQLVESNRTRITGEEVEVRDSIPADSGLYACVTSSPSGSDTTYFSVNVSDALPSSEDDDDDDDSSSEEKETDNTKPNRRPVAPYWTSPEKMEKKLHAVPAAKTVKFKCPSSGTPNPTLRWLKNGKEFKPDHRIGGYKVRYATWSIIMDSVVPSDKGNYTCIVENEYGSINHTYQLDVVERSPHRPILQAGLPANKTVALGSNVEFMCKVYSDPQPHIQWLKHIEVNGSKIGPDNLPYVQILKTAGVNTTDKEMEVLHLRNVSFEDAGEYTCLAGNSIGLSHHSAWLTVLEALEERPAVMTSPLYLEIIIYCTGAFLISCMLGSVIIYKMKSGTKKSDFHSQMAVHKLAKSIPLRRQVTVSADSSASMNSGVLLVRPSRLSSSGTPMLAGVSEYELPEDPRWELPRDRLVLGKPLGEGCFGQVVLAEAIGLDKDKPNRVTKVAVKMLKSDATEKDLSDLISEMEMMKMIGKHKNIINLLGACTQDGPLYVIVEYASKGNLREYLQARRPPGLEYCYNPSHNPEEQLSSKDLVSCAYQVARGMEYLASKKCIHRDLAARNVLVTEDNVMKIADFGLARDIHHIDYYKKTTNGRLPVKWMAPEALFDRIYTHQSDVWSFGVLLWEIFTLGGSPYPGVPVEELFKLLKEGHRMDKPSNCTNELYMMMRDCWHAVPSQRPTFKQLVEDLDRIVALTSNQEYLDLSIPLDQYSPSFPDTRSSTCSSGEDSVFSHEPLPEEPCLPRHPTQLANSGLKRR
Sequence of Fibroblast growth factor receptor 1 (Homo sapiens, UniProt P11362) (P11362 whole entry): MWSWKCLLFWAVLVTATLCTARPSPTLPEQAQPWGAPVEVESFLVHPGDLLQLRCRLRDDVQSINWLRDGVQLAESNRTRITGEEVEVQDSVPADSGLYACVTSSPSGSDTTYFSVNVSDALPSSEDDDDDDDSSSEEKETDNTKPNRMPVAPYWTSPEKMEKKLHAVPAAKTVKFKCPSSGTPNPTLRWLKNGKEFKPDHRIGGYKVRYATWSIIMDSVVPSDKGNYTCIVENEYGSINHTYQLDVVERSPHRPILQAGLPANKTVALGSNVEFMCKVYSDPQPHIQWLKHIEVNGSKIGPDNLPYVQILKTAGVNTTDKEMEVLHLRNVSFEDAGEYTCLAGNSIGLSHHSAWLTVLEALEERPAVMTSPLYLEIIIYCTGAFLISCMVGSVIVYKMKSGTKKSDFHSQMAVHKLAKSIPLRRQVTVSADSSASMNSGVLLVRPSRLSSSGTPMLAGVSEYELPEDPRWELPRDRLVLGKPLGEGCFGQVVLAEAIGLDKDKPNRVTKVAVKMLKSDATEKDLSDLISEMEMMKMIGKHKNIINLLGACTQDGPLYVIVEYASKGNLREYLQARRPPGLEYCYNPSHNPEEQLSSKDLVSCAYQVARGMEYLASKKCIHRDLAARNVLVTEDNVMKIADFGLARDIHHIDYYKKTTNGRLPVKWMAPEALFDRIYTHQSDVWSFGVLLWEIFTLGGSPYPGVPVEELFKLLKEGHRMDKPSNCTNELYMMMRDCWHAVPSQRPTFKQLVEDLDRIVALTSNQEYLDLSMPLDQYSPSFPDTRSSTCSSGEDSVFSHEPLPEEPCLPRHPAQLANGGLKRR

The IC50 is the point on the concentration scale where inhibition reaches its midpoint. With `Cc1c[nH]c(/C=C2\C(=O)Nc3ccccc32)c1CCC(=O)O`, the outcome (in [1]; in the assay on NIH3T3; in [2]; in assay [3]; in assay [7]; in [9]) was Active. The outcome in assay [10], in assay [11] and in [12] was Active. The IC50 in assay [4] and in [8] was 10 µM each time. Further, the result in assay [5] and in assay [6] was inactive.

Consider `O=CN1CCN(c2ccc(/C=C3\C(=O)Nc4ccccc43)cc2)CC1`, for which the result (with NIH3T3; in assay [2]; in [3]; in [6]; in [9]; in assay [10]) was Active. Moreover, the result in [13] and in [12] was Active. Also, the IC50 in [4] was 10 µM; in assay [8], 20 µM. For the same compound, the result in [5] was inactive.
